Results on one molecule are retold here after ChEMBL document CHEMBL4811241, “Revisiting Pyrazolo[3,4-d]pyrimidine Nucleosides as Anti-Trypanosoma cruzi and Antileishmanial Agents” (J Med Chem, 2021).

Series [1] has as its system Trypanosoma cruzi. The series can be described thus: Antitrypanosomal activity against Trypanosoma cruzi strain Y bloodstream trypomastigotes infected in Swiss Webster mouse assessed as reduction in parasitemia at 2.5 mg/kg, po bid for 5 days treatment started at 6 days post-infection in presence of 10 mg/kg, po Benznidazole by light microscopic analysis. Format: functional. The settings on record: 120 h, time 5 day. In outline: (§1)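 Male Swiss Webster mice, 18–20 g, six per group; only mice with detectable parasitemia treated. Oral gavage for 5 consecutive days (6–10 dpi); test compound given b.i.d. in 10% Tween 80, benznidazole once daily, formulations freshly prepared. Parasitemia counted by light microscopy in 5 μL blood; mortality checked daily to 34 dpi.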

The test system of series [2] is Trypanosoma cruzi. The experiment in a line: Antitrypanosomal activity against nifurtimox-sensitive Trypanosoma cruzi Tulahuen CL2 infected in Swiss mouse peritoneal macrophages assessed as inhibition of parasite growth measured after 7 days in presence of ABC transporter inhibitor, probenecid by spectrophotometric analysis. Format: functional, organism-based. The settings on record: Tulahuen CL2, Peritoneal macrophage, 168 h. In outline:
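Macrophage-hosted 7-day assay read with CPRG at 540 nm, with compound given together with an ABC transporter inhibitor: cyclosporine A 2 μM, probenecid 700 μM or verapamil 8 μM. IC50 from % reduction versus infected controls.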

Series [3] has as its target T1, CYP450 (Homo sapiens, UniProt P04798+P05177+P05181+P08684+P10632+P10635+P11509+P11712+P13584+P20813+P20815+P20853+P24462+P24903+P33260+P33261+P51589+P78329+P98187+Q02928+Q08477+Q16678+Q16696+Q5TCH4+Q6VVX0+Q7Z449+Q8TAV3+Q96SQ9+Q9HB55). The experiment in a line: Metabolic stability of the compound in human liver microsomes S9 fraction assessed as CYP450-mediated metabolism by measuring parent compound remaining at 5 uM measured after 15 mins in presence of NADPH by UPLC-MS analysis. Format: ADME, subcellular. The settings on record: read-out: Stabilty. The essentials: (§2)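 Compound at 5 μM with 0.5 mg/mL male mouse or pooled human liver microsomes in potassium phosphate buffer; reaction started with 1 mM NADPH. Samples taken at 0, 15, 30 and 60 min and quenched in cold acetonitrile with internal standard. Parent remaining quantified by UPLC-MS/MS in MRM mode and given as % of the 0 min value.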
For orientation: Liver microsomes are vesicles of endoplasmic reticulum, rich in cytochrome P450 enzymes.

The target in series [4] is T1, CYP450. The experiment in a line: Metabolic stability of the compound in human liver microsomes S9 fraction assessed as CYP450-mediated metabolism by measuring parent compound remaining at 5 uM measured after 30 mins in presence of NADPH by UPLC-MS analysis. The class given is ADME, subcellular. The settings on record: read-out: Stabilty. In outline: as §2
Another series has as its system Leishmania infantum. The series can be described thus: Antileishmanial activity against amastigote form of Leishmania infantum MHOM/MA(BE)/67 infected in Swiss mouse peritoneal macrophages assessed as reduction in parasite growth treated at 2 hrs post-infection and measured after 5 days by Giemsa staining based microscopic analysis. Format: functional, organism-based. Conditions: MHOM/MA(BE)/67, Peritoneal macrophage. The essentials:
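Swiss mouse peritoneal macrophages, harvested after 2-day potato-starch stimulation, infected 48 h after plating; compounds added 2 h post-infection.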

Series [5] concerns Trypanosoma cruzi. The series can be described thus: Antitrypanosomal activity against Trypanosoma cruzi Y bloodstream trypomastigotes assessed as inhibition of parasite growth incubated for 24 hrs by light microscopy. The class given is functional, organism-based.
A short description of series [6]: Cytotoxicity against human MRC-5 SV2 cells assessed as reduction in cell growth measured after 3 days by resazurin dye based fluorometric analysis. The settings on record: time 3 day. In general terms: The colour change of resazurin is a common sign of viable cells or microbes.
Series [7] in a line: Cytotoxicity against Swiss mouse peritoneal macrophages assessed as cell detachment, lysis and granulation measured after 5 days by microscopic analysis. Format: cell-based, Peritoneal macrophage. The settings on record: time 5 day. The essentials:
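Scored within the Leishmania macrophage assay over 5 days: detachment, lysis and granulation judged semi-quantitatively by microscopy across at least 500 cells. CC50 derived from % reduction in normal cells versus untreated wells.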

Series [8] can be described thus: Toxicity in Swiss webster mouse infected with Trypanosoma cruzi Y trypomastigotes assessed as animal survival at 2.5 to 25 mg/kg, po bid for 5 days treatment started at 6 days post-infection and measured at 34 days post-infection. The class given is organism-based. Conditions: in vivo, dose 2.5-25 mg/kg, time 29 day. In outline: (§3)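 Male Swiss Webster mice (18−20 g, 4−5 weeks) were infected i.p. with 10⁴ Y-strain bloodstream trypomastigotes from a donor mouse. Only mice with detectable parasitemia were treated, in groups of six. Oral gavage was given on days 6–10 post-infection, b.i.d. or q.d. as listed, in 10% Tween 80 vehicle, freshly prepared. Infected vehicle controls were included. Mortality was checked daily to 34 dpi as cumulative percentage.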

A further series deals with UGT (Homo sapiens, UniProt O60656+O75310+O75795+P06133+P0DTE4+P0DTE5+P16662+P19224+P22309+P22310+P35503+P35504+P36537+P54855+Q6UWM9+Q9BY64+Q9HAW7+Q9HAW8+Q9HAW9). The experiment in a line: Metabolic stability of the compound in human liver microsomes S9 fraction assessed as UGT-mediated metabolism by measuring parent compound remaining at 5 uM measured after 30 mins in presence of UDPGA by UPLC-MS analysis. The class given is ADME, subcellular. Conditions: read-out: Stabilty. The essentials:
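Compound at 5 μM with 0.5 mg/mL male mouse or pooled human liver microsomes; reaction started with 2 mM UDPGA. Sampled at 0, 15, 30 and 60 min and quenched in cold acetonitrile with internal standard. Parent remaining measured by UPLC-MS/MS (MRM) as % of the 0 min value.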

A short description of series [9]: Toxicity in Swiss webster mouse infected with Trypanosoma cruzi Y trypomastigotes assessed as animal survival at 0.25 mg/kg, po bid for 5 days treatment started at 6 days post-infection and measured at 34 days post-infection. The class given is organism-based. The settings on record: in vivo, 696 h, time 29 day. In outline: as §3
Series [10] has as its system CYP450. The experiment in a line: Metabolic stability of the compound in mouse liver microsomes S9 fraction assessed as CYP450-mediated metabolism by measuring parent compound remaining at 5 uM measured after 15 mins in presence of NADPH by UPLC-MS analysis. The class given is ADME, subcellular. Conditions: read-out: Stabilty. In outline: as §2
Series [11] has as its system Trypanosoma cruzi. The experiment in a line: Antitrypanosomal activity against Trypanosoma cruzi strain Y bloodstream trypomastigotes infected in Swiss Webster mouse assessed as reduction in parasitemia at 0.25 to 2.5 mg/kg, po bid for 5 days treatment started at 6 days post-infection by light microscopic analysis. Conditions: dose 0.25-2.5 mg/kg, time 5 day. The class given is functional. In outline:
as §1

As usually defined, the inhibition in vivo is the change of the read-out against control, counted positive when it falls. As usually defined, the IC50 is the concentration at which inhibition is half-maximal. Usually CC50 stands for the concentration that lowers cell viability or growth by half.

With `Nc1ncnc2c1c(-c1ccc(Cl)cc1)nn2[C@@H]1O[C@H](CO)[C@@H](O)[C@H]1O`, the inhibition in vivo at 2.5 mg/kg with Trypanosoma cruzi [1] is 71%. The values for the IC50 with Trypanosoma cruzi [2], in the series on Leishmania infantum and with Trypanosoma cruzi [5] were over 64 µM, over 64 µM and over 81 µM, respectively. Moreover, the remaining at 0.25 h, 5 µM at CYP450 [3] came out at 102%; in the series on CYP450 [10] it was 103%. Moreover, the remaining at 0.5 h, 5 µM at CYP450 [4] was 101%; on UGT it was 106%. The CC50 at 72 h in [6] is over 64 µM. Also, in [7], the cytotoxic concentration (CC50) at 120 h is over 64 µM. Further, in series [8], the survival at 696 h was determined as 83%. Further, in [9], the Activity result is given as “Toxic”. In the series with Trypanosoma cruzi [11], the “inhibition (INH)” value turned out to be 43%.
